The source of these data is ChEMBL document CHEMBL1139738, “Pyridine-3-propanoic acids: Discovery of dual PPARalpha/gamma agonists as antidiabetic agents” (Bioorg Med Chem Lett, 2006).

Data set [1] has as its system Mus musculus. The experiment in a line: Increase in body weight in orally dosed db/db mouse at 1 mg/kg after 8 days relative to control. The following applies: route oral. It is filed as functional. The method in brief:
(§1)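 Male db/db mice, 7 weeks old, with lean controls, given vehicle or compound by oral gavage once daily for 8 days. Plasma glucose, triglycerides, hematocrit and body weight measured before dosing on day −1 and 2 h post-dose on day 8. Percent change is expressed versus vehicle control, with significance at p < 0.05.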

Data set [2] has as its system Mus musculus. The experiment in a line: Reduction of hematocrit in orally dosed db/db mouse at 10 mg/kg after 8 days relative to control. Further details: scale not given: the % may be the effect or the level left. The note with it: route oral. The format is functional. The method in brief:
as §1

Data set [3] can be described thus: Half life in orally dosed Sprague-Dawley rat. The format is ADME, organism-based. The note with it: in vivo, po. Summed up: (§2)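 Pharmacokinetics in male Sprague–Dawley rats given iv and oral doses. Outputs are iv clearance (mL/min/kg), oral half-life, dose-normalized oral AUC (h μg/mL) and oral bioavailability (%).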
For data set [4], the target named is T1, Peroxisome proliferator-activated receptor alpha (Homo sapiens) (UniProt Q07869).
T1 sequence (whole entry): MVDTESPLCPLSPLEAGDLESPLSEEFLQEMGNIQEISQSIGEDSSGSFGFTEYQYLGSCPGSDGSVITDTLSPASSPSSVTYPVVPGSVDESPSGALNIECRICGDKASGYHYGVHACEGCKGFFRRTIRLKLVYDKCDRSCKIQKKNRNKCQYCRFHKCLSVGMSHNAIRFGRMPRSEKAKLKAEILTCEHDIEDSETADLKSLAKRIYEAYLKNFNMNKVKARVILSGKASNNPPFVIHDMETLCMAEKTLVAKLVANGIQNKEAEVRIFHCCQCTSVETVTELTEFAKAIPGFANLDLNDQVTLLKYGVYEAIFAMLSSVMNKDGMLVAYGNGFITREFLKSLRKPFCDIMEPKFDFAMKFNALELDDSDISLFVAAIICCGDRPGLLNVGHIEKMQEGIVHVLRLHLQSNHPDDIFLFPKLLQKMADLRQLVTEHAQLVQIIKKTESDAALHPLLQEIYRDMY
As to the kind of experiment: Agonist activity at human PPAR alpha in a HepG2 cells by PPAR-GAL4 transactivation assay relative to GW-2331. The format is functional, cell-based.

Data set [5] has as its target T2, Peroxisome proliferator-activated receptor alpha (Homo sapiens, UniProt Q07869).
T2 sequence (Q07869 whole entry): T1 sequence (whole entry)
As to the kind of experiment: Displacement of radiolabeled GW-2331 from human PPAR alpha by SPA binding assay.

Data set [6] has as its system Mus musculus. The experiment in a line: Reduction of plasma glucose in orally dosed db/db mouse at 10 mg/kg after 8 days relative to control. Also on record: scale not given: the % may be the effect or the level left. It is filed as functional. The note with it: route oral. The method in brief: as §1
The test system of data set [7] is Mus musculus. As to the kind of experiment: Reduction of plasma triglycerides in orally dosed db/db mouse at 1 mg/kg after 8 days relative to control. It is filed as functional. Further details: scale not given: the % may be the effect or the level left. The following applies: route oral. Summed up: as §1
In data set [8] the test system is Mus musculus. The experiment in a line: Reduction of plasma triglycerides in orally dosed db/db mouse at 10 mg/kg after 8 days relative to control. It is filed as functional. Further details: scale not given: the % may be the effect or the level left. The following applies: route oral. The method in brief:
as §1

For data set [9], the target named is T2, Peroxisome proliferator-activated receptor alpha. The experiment in a line: Agonist activity at human PPAR alpha in a HepG2 cells by PPAR-GAL4 transactivation assay. It is filed as functional, cell-based.
Data set [10] in a line: Oral bioavailability in Sprague-Dawley rat. It is filed as ADME, organism-based. The note with it: in vivo. The method in brief: as §2
The subject of data set [11] is Mus musculus. The experiment in a line: Reduction of plasma glucose in orally dosed db/db mouse at 1 mg/kg after 8 days relative to control. The format is functional. Also on record: scale not given: the % may be the effect or the level left. The note with it: route oral. Summed up:
as §1

Data set [12] is described as follows: Clearance in iv dosed Sprague-Dawley rat. It is filed as ADME, organism-based. The following applies: in vivo. Summed up:
as §2

Data set [13] concerns Mus musculus. The experiment in a line: Reduction of hematocrit in orally dosed db/db mouse at 1 mg/kg after 8 days relative to control. The format is functional. Also on record: scale not given: the % may be the effect or the level left. The following applies: route oral. Summed up: as §1
The subject of data set [14] is Mus musculus. As to the kind of experiment: Increase in body weight in orally dosed db/db mouse at 10 mg/kg in a 8 day study. The format is functional. The following applies: route oral. Summed up:
as §1

Each structure is given as a SMILES string. pEC50, pKi: −log10 of the molar value.

For `CO[C@@](C)(Cc1ccc(OCCc2nc(-c3ccccc3)oc2C)nc1)C(=O)O`, the Activity in data set [1] is 13.2%; in [2] it was 7.2%; in data set [6], 106%; in data set [7], 177%; in data set [8], 205%; in data set [11], 88%. For the same molecule, the Activity in data set [13] worked out at 3.8%; in data set [14], 16.8%. The half-life – broadly, the time in which the quantity being followed falls by half – in data set [3] was 9.7 h. The molecule also came in with a %max in data set [4] of 99%. Also, the negative logarithm of the Ki (pKi) (commonly the negative decadic logarithm of the Ki, by convention in mol/L) in data set [5] was 6.24. Further, the pEC50 (in general, the EC50 on a negative log10 scale, so that one unit is a factor of ten) in data set [9] was 6.95. In [10], the bioavailability (usually the share of a dose that reaches the circulation, judged against a reference dose that is usually intravenous) was 87%. In addition, the clearance (in general, the rate of elimination divided by the concentration) in data set [12] worked out at 2.2 mL/min/kg.
